≈ marks a conversion by molar mass, not a printed value.
Columns and labels:
Assay type in all cases: functional
Enterococcus faecalis = test: Antibacterial activity against Enterococcus faecalis ATCC 29212 after overnight incubation by broth microdilution method
Outline: (§1)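 MIC from a broth microdilution screen against ATCC reference strains, run in cation-adjusted Mueller–Hinton broth. Inocula were made from overnight agar cultures: colonies were suspended in sterile saline to a turbidity equal to a 0.5 McFarland standard. The screen's upper cut-off was […]. Testing conditions were pH 7.4.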

Streptococcus pneumoniae = test: Antibacterial activity against Streptococcus pneumoniae ATCC 6305 after overnight incubation by broth microdilution method
Outline: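 Broth microdilution MIC in cation-adjusted Mueller–Hinton broth supplemented with 5% horse serum. The inoculum was overnight agar colonies suspended in sterile saline to 0.5 McFarland turbidity. The screen cut-off was […]. Testing conditions were pH 7.4.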

Moraxella catarrhalis = test: Antibacterial activity against Moraxella catarrhalis ATCC 23246 after overnight incubation by broth microdilution method; outline: as §1
Staphylococcus aureus = test: Antibacterial activity against Staphylococcus aureus ATCC 29213 after overnight incubation by broth microdilution method
Outline: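 MIC from a broth microdilution screen in cation-adjusted Mueller–Hinton broth against the ATCC reference strain. The inoculum was colonies from overnight agar culture suspended in sterile saline to a 0.5 McFarland turbidity. The top concentration tested was […]. Testing conditions were pH 7.4.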

Escherichia coli = test: Antibacterial activity against Escherichia coli ATCC 25922 after overnight incubation by broth microdilution method; outline: as §1
Haemophilus influenzae = test: Antibacterial activity against Haemophilus influenzae ATCC 49247 after overnight incubation by broth microdilution method
Outline: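 Broth microdilution MIC run in Haemophilus Test Medium (HTM). The inoculum was overnight agar colonies suspended in sterile saline to 0.5 McFarland turbidity. The upper cut-off was […]. Testing conditions were pH 7.4.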

SMILES | MIC (Enterococcus faecalis) | MIC (Streptococcus pneumoniae) | MIC (Moraxella catarrhalis) | MIC (Staphylococcus aureus) | MIC (Escherichia coli) | MIC (Haemophilus influenzae)
C[C@@H](C(=O)O)N1SC(C)(C)[C@@H](N2C(=O)[C@@H](N3C(=O)c4ccccc4C3=O)[C@@H]2Cl)C1=O | > 128 µg/mL |  |  |  |  | 
CC(C)N1SC(C)(C)[C@@H](N2C(=O)[C@@H](N3C(=O)c4ccccc4C3=O)[C@@H]2Cl)C1=O |  |  | 64 µg/mL (≈ 152 µM) |  |  | 
CC1(C)S[C@@H]2[C@H](N3C(=O)c4ccccc4C3=O)C(=O)N2[C@H]1C(=O)N[C@H](C(=O)OCc1ccccc1)c1ccccc1 |  |  | > 128 µg/mL |  |  | 
CC1(C)S[C@@H]2[C@H](NC(=O)[C@H](N)c3ccc(O)cc3)C(=O)N2[C@H]1C(=O)O [AMOXICILLIN] | 4 µg/mL (≈ 10.9 µM) | 4 µg/mL (≈ 10.9 µM) | 0.5 µg/mL (≈ 1.37 µM) | 1 µg/mL (≈ 2.74 µM) | 0.5 µg/mL (≈ 1.37 µM) | 0.015 µg/mL (≈ 0.041 µM)
CC1(C)S[C@@H]2[C@H](N3C(=O)c4ccccc4C3=O)C(=O)N2[C@H]1C(=O)NCc1ccccc1 |  |  | 64 µg/mL (≈ 147 µM) |  |  | 
CC(C)NC(=O)[C@@H]1N2C(=O)[C@@H](N3C(=O)c4ccccc4C3=O)[C@H]2SC1(C)C |  |  | > 128 µg/mL |  |  | 

More lines, now with the values ahead:

MIC (Enterococcus faecalis) | MIC (Streptococcus pneumoniae) | MIC (Moraxella catarrhalis) | MIC (Staphylococcus aureus) | MIC (Escherichia coli) | MIC (Haemophilus influenzae) | SMILES
16 µg/mL (≈ 26.5 µM) | 8 µg/mL (≈ 13.2 µM) | 64 µg/mL (≈ 106 µM) | 32 µg/mL (≈ 53 µM) | > 128 µg/mL | > 128 µg/mL | CC1(C)SN([C@H](C(=O)OCc2ccccc2)c2ccccc2)C(=O)[C@@H]1N1C(=O)[C@@H](N2C(=O)c3ccccc3C2=O)[C@@H]1Cl
 |  | 64 µg/mL (≈ 130 µM) |  |  |  | CC1(C)S[C@@H]2[C@H](N3C(=O)c4ccccc4C3=O)C(=O)N2[C@H]1C(=O)NCC(=O)OCc1ccccc1
32 µg/mL (≈ 60.6 µM) | 64 µg/mL (≈ 121 µM) | 32 µg/mL (≈ 60.6 µM) | 64 µg/mL (≈ 121 µM) | > 128 µg/mL | > 128 µg/mL | CC1(C)SN(CC(=O)OCc2ccccc2)C(=O)[C@@H]1N1C(=O)[C@@H](N2C(=O)c3ccccc3C2=O)[C@@H]1Cl
> 128 µg/mL |  |  |  |  |  | CC1(C)SN(CC(=O)O)C(=O)[C@@H]1N1C(=O)[C@@H](N2C(=O)c3ccccc3C2=O)[C@@H]1Cl
 |  | > 128 µg/mL |  |  |  | CC1(C)SN([C@H](C(=O)O)c2ccccc2)C(=O)[C@@H]1N1C(=O)[C@@H](N2C(=O)c3ccccc3C2=O)[C@@H]1Cl
64 µg/mL (≈ 136 µM) | 64 µg/mL (≈ 136 µM) | 16 µg/mL (≈ 34 µM) | 128 µg/mL (≈ 272 µM) | > 128 µg/mL | > 128 µg/mL | CC1(C)SN(Cc2ccccc2)C(=O)[C@@H]1N1C(=O)[C@@H](N2C(=O)c3ccccc3C2=O)[C@@H]1Cl
 |  | > 128 µg/mL |  |  |  | C[C@H](NC(=O)[C@@H]1N2C(=O)[C@@H](N3C(=O)c4ccccc4C3=O)[C@H]2SC1(C)C)C(=O)OCc1ccccc1
64 µg/mL (≈ 118 µM) | 64 µg/mL (≈ 118 µM) | 32 µg/mL (≈ 59 µM) | 64 µg/mL (≈ 118 µM) | > 128 µg/mL | > 128 µg/mL | C[C@@H](C(=O)OCc1ccccc1)N1SC(C)(C)[C@@H](N2C(=O)[C@@H](N3C(=O)c4ccccc4C3=O)[C@@H]2Cl)C1=O

From ChEMBL document CHEMBL1158567, “Azetidinone-isothiazolidinones: stereoselective synthesis and antibacterial evaluation of new monocyclic beta-lactams” (2010)
